Published values collected from several papers.
Each line is one published result; the experiments were not run side by side.
Observed: cell growth or viability

O=C1CCN(C(=O)Nc2ccc(F)c(Cl)c2)CN1Cc1ccc(F)cc1F — CC50 (AML12HBV10; MTT; 48 h): > 50 µM
C=C1[C@@H]2[C@H]3OC(=O)C(=C)[C@@H]3CCC(=C)[C@@H]2C[C@@H]1OC(C)=O — CC50 (CHO-K1; MTT; 72 h): 6.9 µM
COc1ccc2c(Cc3ccccc3F)c3[n+](cc2c1OC)CCc1cc2c(cc1-3)OCO2 — IC50 (L929; CCK-8; 24 h): 19.9 µM
Cn1cnc2c1c(=O)n(CC(=O)Nc1c(Cl)cccc1Cl)c(=O)n2C — viability (Vero; MTT; 250 µg/mL): 70.7%
CCNc1nc(Nc2ccc(F)c(Cl)c2)c2ccccc2n1 — viability (Vero; MTT; 500 µg/mL): 6.91%
COC(=O)c1[nH]c(C(=O)OC)c(-c2c[nH]c3ccc(Cl)cc23)c1-c1c[nH]c2ccc(Cl)cc12 — CC50 (RAW264.7; resazurin; 72 h): > 10 µM
O=S(=O)(NNc1nnc(Cl)c2ccccc12)c1ccc(F)cc1 — viability (Vero; MTT; 500 µg/mL): 4.75%
NC(=O)c1ncn([C@@H]2O[C@H](CO)[C@@H](O)[C@H]2O)n1 — CC50 (BHK-21; WST-1; 72 h): > 100 µM
COc1ccc(S(=O)(=O)ON=C2C=C(C)C(=O)C(C)=C2)cc1 — CC50 (MDA-MB-436): 2.85 µM
